Compound activity: PubChem BioAssay, several laboratories
Most compounds without a hit are left out; they make up all but 2.6% or so of the library.
SENP6 block: inhibitors of human SENP6 protease | AID 2599 | Recombinant SENP6 catalytic domain, aminoluciferin luminescence | inhibition, % at 10 µM | Q9GZR1 | actives 1.8% (n = 330,000);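 active means inhibition above about 50% at the single tested dose, limit read from the data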;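 further: plate controls were DMSO wells with enzyme for no effect and DMSO wells lacking enzyme for full effect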
Target sequence (Q9GZR1 628-1112 limits assumed): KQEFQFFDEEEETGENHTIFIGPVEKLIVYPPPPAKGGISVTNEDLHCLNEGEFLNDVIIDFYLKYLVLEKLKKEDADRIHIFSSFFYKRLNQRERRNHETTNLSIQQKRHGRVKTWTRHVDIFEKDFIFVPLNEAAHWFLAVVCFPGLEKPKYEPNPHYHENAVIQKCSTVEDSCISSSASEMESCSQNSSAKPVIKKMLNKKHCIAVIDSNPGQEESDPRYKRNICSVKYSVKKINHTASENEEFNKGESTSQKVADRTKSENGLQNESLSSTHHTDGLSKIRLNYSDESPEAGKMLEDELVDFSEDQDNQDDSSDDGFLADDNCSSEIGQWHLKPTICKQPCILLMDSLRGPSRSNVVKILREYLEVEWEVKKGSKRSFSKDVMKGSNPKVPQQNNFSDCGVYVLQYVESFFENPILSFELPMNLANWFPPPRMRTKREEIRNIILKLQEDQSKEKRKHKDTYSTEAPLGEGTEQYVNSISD
SENP1 FRET inh: blocks the human SENP1 SUMO protease catalytic domain; recombinant SENP1 catalytic domain, CyPet-SUMO1-YPet FRET cleavage; actives 0.21% (n = 360,000); AID 624204; inhibition, % at 10 µM;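 active means inhibition at least 30% at 10 µM, raw YFP signal under a set limit, fluorescence ratio 0.5 to 1.5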;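 further: 0% = enzyme with DMSO and 100% = no enzyme wells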
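Assay system: hSENP1 catalytic domain, recombinant. Amount: SENP1 enzyme, 20 pM final. Schedule: 50 min reaction, RT, dark. Technique: FRET, CFP and YFP emission. Control set: no-enzyme wells low, DMSO-plus-enzyme wells high control.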
SENP8 block-1: inhibitors of human SENP8 protease. AID 2540. Q96LD8. actives 1.2% (n = 330,000). purified SENP8, Z-RLRGG-aminoluciferin cleavage, luminescence. inhibition, % at 10 µM; in the data active means inhibition above about 50%
SENP7 inh: inhibitors of human SENP7 protease | Q9BQF6 | recombinant SENP7, Z-RLRGG-aminoluciferin luminescence, 40 min | inhibition, % at 5 µM | actives 1.5% (n = 330,000) | AID 434973;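 active means inhibition above about 50% at the single test dose, limit read from the data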;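 further: plate controls were DMSO with enzyme for no effect and no enzyme buffer wells for full effect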
SENP8 block-2: inhibitors of human SENP8 protease. Q96LD8. recombinant SENP8, Nedd8 substrate fluorescence. inhibition, % at 20 µM. actives 0.64% (n = 360,000). AID 602440; in the data active means inhibition mostly above about 40%, no sharp cut-off; inactive means mostly below about 27%
UCH37 inh: inhibitors of human deubiquitinating enzyme UCH37 | Q9Y5K5 | purified proteasome/UCH37, Ub-AMC cleavage fluorescence | inhibition, % (test concentration not listed) | actives 0.33% (n = 330,000);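 active means mean inhibition over replicate wells above about 20%, limit read from the data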;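 further: 0% = compound-free wells with enzyme and 100% = wells lacking proteasome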
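System: Proteasome-associated human UCH37 deubiquitinase; Input: 0.15 nM proteasome in added enzyme buffer; Also added: Ub-AMC substrate from 1 µM stock; Incubation: 30 min compound-proteasome preincubation then 25 min substrate reaction, room temperature; Detection: fluorescence, ex 355 nm, em 460 nm; Read-out: % inhibition of Ub-AMC cleavage fluorescence; Benchmarks: no-proteasome and no-compound wells.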
SENP8 confirm: confirmation of human SENP8 protease inhibitors. shares compounds with SENP7 inh. Recombinant SENP8, Z-RLRGG-aminoluciferin luminescence, 60 min. inhibition, % at 12.5 µM. actives 40% (n = 6,200). AID 488912;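 active means mean inhibition across replicates above about 50%, limit read from the data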
SENP6 conf: confirmation of human SENP6 protease inhibitors; inhibition, % at 12.5 µM; actives 58% (n = 6,200); AID 488915; shares compounds with SENP7 inh; recombinant SENP6, Z-RLRGG-aminoluciferin luminescence
SENP7 confirm: confirmation of human SENP7 protease inhibitors; shares compounds with SENP7 inh; recombinant SENP7, Z-RLRGG-aminoluciferin luminescence, 40 min; inhibition, % at 12.5 µM; actives 69% (n = 6,200)
Casp3 select: selectivity test for SENP inhibitors: human caspase-3 inhibition; actives 60% (n = 6,200); purified caspase-3, Z-DEVD-aminoluciferin luminescence, 60 min; inhibition, % at 12.5 µM; shares compounds with SENP7 inh;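 active means mean inhibition above about 50%, limit read from the data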;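 further: plate controls were enzyme with DMSO for no effect and wells without caspase-3 for full effect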
Target sequence (P42574 28-227 limits assumed): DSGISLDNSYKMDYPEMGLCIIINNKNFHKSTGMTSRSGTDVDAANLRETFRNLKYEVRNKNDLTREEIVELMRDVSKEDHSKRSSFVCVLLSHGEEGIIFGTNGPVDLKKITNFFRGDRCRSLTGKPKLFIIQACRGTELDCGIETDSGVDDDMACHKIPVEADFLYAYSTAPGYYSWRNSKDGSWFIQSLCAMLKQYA
Luc interf: luminescence interference (SENP counter-screen); shares compounds with SENP7 inh; Pre-incubated SENP8/Z-RLRGG-aminoluciferin, luciferase luminescence interference; inhibition, % at 12.5 µM; actives 39% (n = 6,200); AID 488919;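 active means mean inhibition above about 50% when retested at one dose, limit read from the data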;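 further: plate controls were DMSO wells with completed reaction for no effect and substrate without enzyme for full effect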
* hit, by the source's call; i = inactive; / = no result given.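 How the source made its calls, unless noted: active means mean inhibition above about 50% in the one-dose retest (limit read from the data); inactive means the rest.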

SMILES	SENP6 block	SENP1 FRET inh	SENP8 block-1	SENP7 inh	SENP8 block-2	UCH37 inh	SENP8 confirm	SENP6 conf	SENP7 confirm	Casp3 select	Luc interf
CC(=O)c1cccc(NC(=O)c2cc3ccccn3n2)c1	19	0	-1	7	9	5	/	/	/	/	/
COc1ccc(/C(N)=N/OC(=O)c2cccs2)cc1	77*	2	58*	15	11	8	64*	74*	95*	75*	82*
COc1ccc(C(=O)COC(=O)c2ccccc2O)c(OC)c1	51*	-5	31	43	-20	2	51*	44	37	28	29
Cc1ccc(S(=O)(=O)Oc2cccc(C=NNc3ccc(C(=O)O)cc3)c2)cc1	/	/	/	/	/	-6	/	/	/	/	/
Cc1nn(Cc2ccccc2)c(C)c1C(=O)N1CCN(CC(=O)Nc2ccc(F)cc2)CC1	-3	1	0	53*	13	1	-12	-6	-6	-2	-7
Cc1cccc(NC(=O)CCC(=O)NN=Cc2cc([N+](=O)[O-])ccc2O)c1	/	/	/	/	/	8	/	/	/	/	/
Cc1cc(C)c2cccc(N)c2n1	71*	-1	2	7	-6	6	-22	-18	-7	-6	-5
CSc1ccc(C=NNc2nc(C)cc(C)n2)cc1	/	/	/	/	/	14	/	/	/	/	/
COc1ccc(C=NNc2nc(-c3cccnc3)nc3ccccc23)c(OC)c1	/	/	/	/	/	-34	/	/	/	/	/
COc1ccc(-c2csc(N3C(=O)C4C5c6ccccc6C(c6ccccc65)[C@@H]4C3=O)n2)cc1 (some centres undefined)	0	-2	0	-4	7	4	/	/	/	/	/
O=C(Nc1ccc(-c2nc3ccccc3[nH]2)cc1)C1CCCO1 (centres undefined)	87*	-1	88*	93*	-95	0	92*	92*	99*	96*	79*
Cc1ccsc1C(=O)OCc1cc(=O)n2ccsc2n1	53*	1	48	57*	-63	1	27	50	82*	81*	11
COc1cc(OC)cc(C(=O)Nc2cccc3cccnc23)c1	-5	5	-20	9	12	5	/	/	/	/	/
O=c1/c(=C\c2ccc3c(c2)OCO3)sc2n1CCCN=2	78*	-1	55*	69*	-45	/	1	28	61*	46	46
COc1ccc2nc(-c3ccc(N)cc3)[nH]c2c1	75*	-2	54*	83*	i	-239	68*	61*	91*	86*	74*
CCC(=NNS(=O)(=O)c1ccc(Cl)cc1)c1ccc(O)cc1	/	/	/	/	/	8	/	/	/	/	/
Cc1cccc(NC(=O)CCN2C(=O)c3cccc([N+](=O)[O-])c3C2=O)c1	-6	-3	6	3	9	4	/	/	/	/	/
O=C(Oc1ccc2c(c1)OCO2)c1cc2c(s1)CCC2	81*	-13	60*	68*	1	3	76*	74*	89*	56*	65*
O=C(O)c1cccc(NC(=NS(=O)(=O)c2ccccc2)c2ccccc2)c1	/	/	/	/	/	8	/	/	/	/	/
C=CCNC(=S)Nc1ccc2nsnc2c1	60*	18	18	21	-4	3	11	4	10	6	3
Cc1nc2cc(NC(=O)Nc3cccc([N+](=O)[O-])c3)ccc2n1C	73*	1	32	66*	16	2	34	54*	92*	76*	9
Cc1cc(/C=C2/C(=O)NN(c3ccccc3)C2=O)c(C)n1-c1ccc(O)cc1	78*	1	56*	44	50*	1	3	66*	91*	62*	6
O=C(c1ccccc1)N(Cc1ccccc1)c1ccccn1	9	0	4	15	3	5	/	/	/	/	/
COC(=O)c1c(-c2ccc(F)cc2)csc1NC(=O)c1ccco1	-3	-2	-11	-4	-496	-21	/	/	/	/	/
c1ccc(C2CSc3ccccc3N2)cc1 (centres undefined)	72*	16	47	35	-13	2	4	8	8	23	15
SMILES	SENP6 block	SENP1 FRET inh	SENP8 block-1	SENP7 inh	SENP8 block-2	UCH37 inh	SENP8 confirm	SENP6 conf	SENP7 confirm	Casp3 select	Luc interf
COc1cc([N+](=O)[O-])cc(/C=N/NC(=O)c2cncc(Br)c2)c1O	89*	-35	64*	67*	19	/	81*	76*	96*	84*	52*
C=C(C)CSc1nc2ncccc2[nH]1	-13	1	4	5	10	1	/	/	/	/	/
C/C(=N\NC(=O)c1cc2ccccc2cc1O)c1ccc(C)o1	84*	23	68*	63*	-229	/	80*	78*	95*	90*	47
Cc1ccc(-c2cnc(-c3ccncc3)o2)cc1	20	0	2	10	-266	i	/	/	/	/	/
CCN1CCc2c(sc(NC(=S)NC(=O)c3ccccc3)c2C#N)C1	56*	-18	14	46	-47	4	28	27	34	44	18
CC(=NNC(=O)c1ccc2ccccc2c1)c1cccs1	/	/	/	/	/	-2	/	/	/	/	/
CCc1ccc(OC(=O)/C=C/c2ccco2)cc1	89*	0	69*	81*	4	2	7	77*	94*	50*	18
O=C1CN(c2cc(Cl)cc(Cl)c2)C(=O)CN1N=Cc1cccnc1	/	/	/	/	/	3	/	/	/	/	/
O=c1cc(-c2ccc(O)cc2)oc2ccccc12	0	-62	0	1	4	-3	/	/	/	/	/
Cc1ccc(NC2=C(Cl)C(=O)c3ccccc3C2=O)cc1	/	2	/	/	2	2	/	/	/	/	/
CCON=C(c1nonc1N)N1CCN(c2ccc([N+](=O)[O-])cc2)CC1	/	/	/	/	/	8	/	/	/	/	/
O=c1cc(-c2ccc(O)cc2)oc2ccc(O)cc12	51*	-13	19	30	-278	5	12	20	61*	45	45
COc1ccc(Br)cc1C=NN1CCN(Cc2ccccc2)CC1	/	/	/	/	/	1	/	/	/	/	/
O=C(Nc1ccccn1)c1cc2ccccc2cc1O	77*	-27	75*	52*	3	5	6	33	50	38	3
Cc1ccc(OCc2ccc(C(=O)N3CCOCC3)cc2)cc1C	83*	2	75*	90*	33	2	-7	74*	94*	84*	80*
